How the values were obtained:
[1] = molecular target: Small conductance calcium-activated potassium channel protein 3 (Rattus norvegicus) (UniProt P70605); test: Inhibition of KCa2.3 in Sprague-Dawley rat superior cervical ganglion neurons assessed as inhibition of afterhyperpolarization by electrophysiological assay relative to UCL1848
Procedure, shortened: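 AHP recorded from rat sympathetic ganglion neurons. The equi-effective molar ratio is the test-compound concentration giving 50% AHP inhibition divided by the UCL 1848 concentration giving 50% inhibition, both measured in the same experiment. Each compound was tested on 3–5 neurons.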
Target sequence in this assay (P70605 whole entry): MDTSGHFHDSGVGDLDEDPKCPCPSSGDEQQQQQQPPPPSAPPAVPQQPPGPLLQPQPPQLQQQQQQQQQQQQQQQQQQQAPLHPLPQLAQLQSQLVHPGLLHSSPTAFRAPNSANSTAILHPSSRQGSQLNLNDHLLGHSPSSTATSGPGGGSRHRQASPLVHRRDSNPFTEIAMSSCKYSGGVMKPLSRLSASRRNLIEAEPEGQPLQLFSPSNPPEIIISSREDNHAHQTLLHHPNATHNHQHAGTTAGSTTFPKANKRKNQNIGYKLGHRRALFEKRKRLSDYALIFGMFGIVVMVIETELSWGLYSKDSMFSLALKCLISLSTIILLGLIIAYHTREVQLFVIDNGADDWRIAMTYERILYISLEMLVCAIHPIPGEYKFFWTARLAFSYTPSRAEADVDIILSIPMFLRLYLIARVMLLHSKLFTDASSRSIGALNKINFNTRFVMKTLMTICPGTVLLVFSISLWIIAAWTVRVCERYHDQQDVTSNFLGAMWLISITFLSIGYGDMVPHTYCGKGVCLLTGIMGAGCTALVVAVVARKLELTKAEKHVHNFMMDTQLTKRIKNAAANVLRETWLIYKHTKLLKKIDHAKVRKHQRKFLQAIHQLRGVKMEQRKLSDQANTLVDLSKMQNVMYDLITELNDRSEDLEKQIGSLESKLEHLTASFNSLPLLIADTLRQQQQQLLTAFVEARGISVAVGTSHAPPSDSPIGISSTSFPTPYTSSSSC

[2] = molecular target: Small conductance calcium-activated potassium channel protein 3 (Rattus norvegicus, UniProt P70605); test: Inhibition of KCa2.3 in Sprague-Dawley rat superior cervical ganglion neurons assessed as inhibition of afterhyperpolarization by electrophysiological assay
Procedure, shortened: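 Afterhyperpolarization (AHP) recorded from rat sympathetic ganglion neurons. The reported value is the concentration giving a 50% reduction in AHP amplitude.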

[3] = molecular target: Small conductance calcium-activated potassium channel protein 3 (Rattus norvegicus) (UniProt P70605); test: Inhibition of KCa2.3 in Sprague-Dawley rat superior cervical ganglion neurons assessed as inhibition of afterhyperpolarization by electrophysiological assay relative to dequalinium
Procedure, shortened: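 AHP recorded from rat sympathetic ganglion neurons. The equi-effective molar ratio is the concentration giving 50% AHP inhibition relative to that of dequalinium, used as the comparator instead of UCL 1848.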
Target sequence in this assay (P70605 whole entry): as above

[4] = molecular target: Small conductance calcium-activated potassium channel protein 3 (Rattus norvegicus) (UniProt P70605); test: Inhibition of KCa2.3 in rat superior cervical ganglion neurons
Target sequence in this assay (P70605 whole entry, looked up): as the sequence (P70605 whole entry) above

Chain of Small conductance calcium-activated potassium channel protein 3 (P70605 whole entry): as above

Row | Compound | EMR [1] | IC50 [2] | EMR [3] | IC50 [4]
1 | c1ccc2c(c1)c1cc[n+]2Cc2ccc(cc2)C[n+]2ccc(c3ccccc32)NCCCCCN1 | 1.8 | 0.0044 µM |  | 
2 | c1ccc2c(c1)c1cc[n+]2CCSCC[n+]2ccc(c3ccccc32)NCCCCCN1 | 1.2 | 0.0041 µM |  | 
3 | CC1CCNc2cc[n+](c3ccccc23)CCC(C)CC[n+]2ccc(c3ccccc32)NCC1 (configuration not stated) | 2.3 | 0.0052 µM |  | 
4 | c1cc2cc(c1)CNc1cc[n+](c3ccccc13)CCCCC[n+]1ccc(c3ccccc31)NC2 [listing 1 of 3 here] | 12 |  |  | 
5 | FC(F)(F)c1ccc2c(c1)c1cc[n+]2Cc2cccc(c2)C[n+]2ccc(c3cc(C(F)(F)F)ccc32)NCc2ccc(cc2)CN1 | 11 | 0.027 µM |  | 
6 | Clc1ccc2c(c1)c1cc[n+]2CCCCC[n+]2ccc(c3cc(Cl)ccc32)NCCCCCN1 | 1.1 | 0.003 µM |  | 
7 | FC(F)(F)c1ccc2c3cc[n+](c2c1)Cc1cccc(c1)C[n+]1ccc(c2ccc(C(F)(F)F)cc21)NCc1ccc(cc1)CN3 | 31 | 0.076 µM |  | 
8 | c1ccc2c(c1)c1cc[n+]2CCSCC[n+]2ccc(c3ccccc32)NCCOCCN1 | 11 | 0.037 µM |  | 
9 | COc1ccc2c(c1)c1cc[n+]2CCCCC[n+]2ccc(c3cc(OC)ccc32)NCCCCCN1 | 3.1 | 0.0068 µM |  | 
10 | FC1(F)CNc2cc[n+](c3ccccc23)CCCCC[n+]2ccc(c3ccccc32)NCC(F)(F)C1(F)F | 13.5 | 0.033 µM |  | 
11 | c1ccc2c(c1)c1cc[n+]2CCCCC[n+]2ccc(c3ccccc32)SCCCCCS1 | 25 | 0.124 µM |  | 
12 | c1ccc2c(c1)c1cc[n+]2CCCCC[n+]2ccc(c3ccccc32)NCCCCCN1 |  | 0.0027 µM |  | 
13 | Cc1ccc2c(c1)c1cc[n+]2CCCCC[n+]2ccc(c3cc(C)ccc32)NCCCCCN1 | 2 | 0.0038 µM |  | 
14 | O=C1CCNc2cc[n+](c3ccccc23)CCCCC[n+]2ccc(c3ccccc32)NCC1 | 3.6 | 0.012 µM |  | 
15 | O=[N+]([O-])c1ccc2c(c1)c1cc[n+]2CCCCC[n+]2ccc(c3cc([N+](=O)[O-])ccc32)NCCCCCN1 | 2.1 | 0.0041 µM |  | 
16 | c1ccc(CN2CCCCCN(Cc3ccccc3)c3cc[n+](c4ccccc34)CCCCC[n+]3ccc2c2ccccc23)cc1 | 25 | 0.123 µM |  | 
17 | Clc1ccc2c3cc[n+](c2c1)Cc1cccc(c1)C[n+]1ccc(c2ccc(Cl)cc21)NCc1ccc(cc1)CN3 | 7.3 | 0.019 µM |  | 
18 | C1#CCNc2cc[n+](c3ccccc23)CCCCC[n+]2ccc(c3ccccc32)NC1 | 5.6 | 0.014 µM |  | 
19 | Oc1ccc2c(c1)c1cc[n+]2CCCCC[n+]2ccc(c3cc(O)ccc32)NCCCCCN1 | 1.8 | 0.0039 µM |  | 
20 | c1cc2cc(c1)C[n+]1ccc(c3ccccc31)NCc1ccc(cc1)CNc1cc[n+](c3ccccc13)C2 | 1.44 | 0.0041 µM |  | 
21 | c1cc2cc(c1)CNc1cc[n+](c3ccccc13)CCCCC[n+]1ccc(c3ccccc31)NC2 [listing 3 of 3 here] |  |  |  | 0.031 µM
22 | Clc1ccc2c3cc[n+](c2c1)CCCCC[n+]1ccc(c2ccc(Cl)cc21)NCCCCCN3 | 0.53 | 0.0026 µM |  | 
23 | c1ccc2c(c1)c1cc[n+]2CCC2(CC[n+]3ccc(c4ccccc43)NCCC3(CCN1)OCCO3)OCCO2 | 83 | 0.3 µM |  | 
24 | c1cc2cc(c1)C[n+]1ccc(c3ccccc31)NCC1CCC(CC1)CNc1cc[n+](c3ccccc13)C2 | 0.81 | 0.0017 µM |  | 
25 | Fc1ccc2c(c1)c1cc[n+]2CCCCC[n+]2ccc(c3cc(F)ccc32)NCCCCCN1 | 2.1 | 0.0041 µM |  | 
26 | FC(F)(F)Oc1ccc2c(c1)c1cc[n+]2Cc2cccc(c2)C[n+]2ccc(c3cc(OC(F)(F)F)ccc32)NCc2ccc(cc2)CN1 | 5.9 | 0.015 µM |  | 
27 | c1ccc2c(c1)c1cc[n+]2CCOCC[n+]2ccc(c3ccccc32)NCCOCCN1 | 5.1 | 0.017 µM |  | 
28 | c1ccc2c(c1)c1cc[n+]2CCCCC[n+]2ccc(c3ccccc32)NCC2CCC(CC2)CN1 | 54 | 0.114 µM |  | 
29 | COc1ccc2c(c1)c1cc[n+]2Cc2cccc(c2)C[n+]2ccc(c3cc(OC)ccc32)NCc2ccc(cc2)CN1 | 7.4 | 0.015 µM |  | 

Next, values leading:

Row | EMR [1] | IC50 [2] | EMR [3] | IC50 [4] | Compound
30 | 153 | 0.394 µM |  |  | Oc1c2cccc1CNc1cc[n+](c3ccccc13)CCCCC[n+]1ccc(c3ccccc31)NC2
31 | 0.91 | 0.0032 µM |  |  | OC1CCNc2cc[n+](c3ccccc23)CCCCC[n+]2ccc(c3ccccc32)NCC1
32 | 8.6 | 0.021 µM |  |  | Clc1cc(Cl)c2c3cc[n+](c2c1)CCCCC[n+]1ccc(c2c(Cl)cc(Cl)cc21)NCCCCCN3
33 | 136 | 0.348 µM |  |  | Oc1c2cc(I)cc1CNc1cc[n+](c3ccccc13)CCCCC[n+]1ccc(c3ccccc31)NC2
34 | 47 | 0.124 µM | 0.14 |  | CN1CCCCCN(C)c2cc[n+](c3ccccc23)CCCCC[n+]2ccc1c1ccccc12
35 | 1.04 | 0.0023 µM |  |  | Nc1ccc2c(c1)c1cc[n+]2CCCCC[n+]2ccc(c3cc(N)ccc32)NCCCCCN1
36 | 4.1 | 0.0098 µM |  |  | COc1ccc2c3cc[n+](c2c1)Cc1cccc(c1)C[n+]1ccc(c2ccc(OC)cc21)NCc1ccc(cc1)CN3
37 | 19 | 0.042 µM |  |  | C1=C\C[n+]2ccc(c3ccccc32)NCCCCCNc2cc[n+](c3ccccc23)C/1
38 | 1.1 | 0.004 µM |  |  | FC(F)(F)c1ccc2c(c1)c1cc[n+]2CCCCC[n+]2ccc(c3cc(C(F)(F)F)ccc32)NCCCCCN1
39 | 6.1 | 0.013 µM |  |  | C1=C\CNc2cc[n+](c3ccccc23)CCCCC[n+]2ccc(c3ccccc32)NC/1
40 | 1.1 | 0.003 µM |  |  | COc1ccc2c3cc[n+](c2c1)CCCCC[n+]1ccc(c2ccc(OC)cc21)NCCCCCN3
41 | 12 | 0.042 µM |  |  | c1ccc2c(c1)c1cc[n+]2CCSCC[n+]2ccc(c3ccccc32)NCCSCCN1
42 | 6.9 | 0.017 µM |  |  | Fc1ccc2c(c1)c1cc[n+]2Cc2cccc(c2)C[n+]2ccc(c3cc(F)ccc32)NCc2ccc(cc2)CN1
43 |  |  |  | 0.06 µM | c1ccc2c(c1)c1cc[n+]2CCCCC[n+]2ccc(c3ccccc32)NCc2ccc(cc2)CN1
44 | 5 | 0.017 µM |  |  | c1ccc2c(c1)c1cc[n+]2CCCCC[n+]2ccc(c3ccccc32)NCCOCCN1
45 | 10 | 0.024 µM |  |  | Clc1cc(Cl)c2c3cc[n+](c2c1)Cc1cccc(c1)C[n+]1ccc(c2c(Cl)cc(Cl)cc21)NCc1ccc(cc1)CN3
46 | 7.6 | 0.019 µM |  |  | Cc1ccc2c(c1)c1cc[n+]2Cc2cccc(c2)C[n+]2ccc(c3cc(C)ccc32)NCc2ccc(cc2)CN1
47 | 1.6 | 0.0081 µM |  |  | FC(F)(F)c1ccc2c3cc[n+](c2c1)CCCCC[n+]1ccc(c2ccc(C(F)(F)F)cc21)NCCCCCN3
48 | 38 | 0.097 µM |  |  | COc1c2cccc1CNc1cc[n+](c3ccccc13)CCCCC[n+]1ccc(c3ccccc31)NC2
49 | 5.3 | 0.018 µM |  |  | c1ccc2c(c1)c1cc[n+]2CCCCC[n+]2ccc(c3ccccc32)NCCSCCN1
50 |  | 0.033 µM |  |  | c1cc2cc(c1)CNc1cc[n+](c3ccccc13)CCCCC[n+]1ccc(c3ccccc31)NC2 [listing 2 of 3 here]
51 | 2.6 | 0.0059 µM |  |  | CC1CCNc2cc[n+](c3ccccc23)CCCCC[n+]2ccc(c3ccccc32)NCC1
52 | 17 | 0.058 µM |  |  | c1ccc2c(c1)c1cc[n+]2CCOCC[n+]2ccc(c3ccccc32)NCCSCCN1
53 | 1.7 | 0.0037 µM |  |  | Nc1ccc2c(c1)c1cc[n+]2Cc2cccc(c2)C[n+]2ccc(c3cc(N)ccc32)NCc2ccc(cc2)CN1
54 | 60 | 0.214 µM |  |  | c1ccc2c(c1)c1cc[n+]2CCCCC[n+]2ccc(c3ccccc32)NCCC2(CCN1)OCCO2
55 | 1.4 | 0.0048 µM |  |  | c1ccc2c(c1)c1cc[n+]2CCOCC[n+]2ccc(c3ccccc32)NCCCCCN1
56 | 1.7 | 0.0038 µM |  |  | CC1CC[n+]2ccc(c3ccccc32)NCCCCCNc2cc[n+](c3ccccc23)CC1
57 | 8 | 0.021 µM |  |  | Clc1ccc2c(c1)c1cc[n+]2Cc2cccc(c2)C[n+]2ccc(c3cc(Cl)ccc32)NCc2ccc(cc2)CN1
58 | 2.6 | 0.0051 µM |  |  | O=[N+]([O-])c1ccc2c(c1)c1cc[n+]2Cc2cccc(c2)C[n+]2ccc(c3cc([N+](=O)[O-])ccc32)NCc2ccc(cc2)CN1

Reference: ChEMBL document CHEMBL2390924, “Further studies on bis-charged tetraazacyclophanes as potent inhibitors of small conductance Ca(2+)-activated K+ channels” (Eur J Med Chem, 2013)
